According to ChEMBL document CHEMBL2093137, “WHO-TDR NTD Screening”:
≈ marks a conversion by molar mass, not a printed value.

How the values were obtained:
[1] = test system: Plasmodium falciparum K1; assay: WHO-TDR: Malaria; format: functional, organism-based, Homo sapiens; conditions: Erythrocyte
In short: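 Previously published standard procedures, including a reference drug as positive control, were used to screen whole Plasmodium falciparum K1 parasites inside human red blood cells. IC50 is the measure of antiplasmodial potency. The compounds were a 10,000-member diverse Life Chemicals library.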

[2] = test system: Leishmania infantum; assay: WHO-TDR: Leishmaniasis; format: functional, organism-based, Mus musculus; conditions: Macrophage
In short: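 Intracellular amastigotes of Leishmania infantum MHOM/MA(BE)/67, hosted in murine peritoneal macrophages, were exposed to compounds from a 10,000-member diverse library supplied by Life Chemicals. The library had been filtered for drug-likeness and reactive groups. The reported IC50 expresses antiparasitic potency.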

[3] = test system: Onchocerca lienalis; assay: WHO-TDR: Onchocerciasis; format: functional; parameters: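 at 12.5 µM on microfilariae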
In short: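 Percent inhibition and IC50 describe activity against microfilariae of Onchocerca ochengi or Onchocerca lienalis, used as animal-pathogen substitutes for the human parasite. The compounds tested made up a 10,000-member diverse library from Life Chemicals.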

[4] = WHO-TDR: Cytotoxicity; format: toxicity, cell-based; conditions: human, MRC5 cells
[5] = test system: Schistosoma mansoni; assay: (§1) WHO-TDR: Schistosomiasis; format: functional; parameters: concentration or dose not given beside the values
In short: (§2)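 Percent inhibition and IC50 describe activity against whole Schistosoma mansoni worms of the Puerto Rican strain, tested as larvae and/or adults. The compounds screened were a diverse set of 10,000 from Life Chemicals, filtered for drug-likeness and reactive groups. Testing followed previously published standard procedures, with a reference drug as positive control.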

[6] = test system: Brugia malayi; assay: (§3) WHO-TDR: Lymphatic Filariasis; format: functional, organism-based;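 on % Inhibition: tested at 10 µM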
In short: (§4)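 The screening set was a 10,000-compound diverse library from Life Chemicals, filtered for drug-likeness and for reactive groups. It was run against Brugia malayi microfilariae as whole organisms, using previously published standard procedures. Reference drugs acted as positive controls, and activity is reported both as percent inhibition and as IC50.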

[7] = test system: Trypanosoma brucei brucei; assay: WHO-TDR: Human African Trypanosomiasis (HAT); format: functional, organism-based; conditions: Squib-427
In short: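 In this whole-organism screen, the target was the bloodstream form of Trypanosoma brucei, strain Squib 427. A diverse set of 10,000 compounds from Life Chemicals, previously filtered for drug-likeness and reactive groups, was assayed by standard published procedures using reference drugs as positive controls. Each value is an IC50 for antiparasitic potency.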

[8] = test system: Brugia malayi; assay: as §3; format: functional; parameters: concentration or dose not given beside the values; in short: as §4
[9] = test system: Brugia malayi; assay: as §3; format: functional, organism-based; in short: as §4; remark: listed apart in the source
[10] = test system: Brugia malayi; assay: as §3; format: functional; parameters: concentration or dose not given beside the values; in short: as §4; remark: listed apart in the source
[11] = test system: Trypanosoma cruzi; assay: WHO-TDR: Chagas disease; format: functional, organism-based, Homo sapiens; conditions: MRC5
In short: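 Whole-organism screen of a 10,000-compound diverse library from Life Chemicals, filtered for drug-likeness and reactive groups, against intracellular amastigotes of Trypanosoma cruzi Tulahuen CL2 beta-galactosidase strain grown in MRC-5SV2 human lung fibroblast host cells. The assay followed previously published standard procedures, with a reference drug as positive control. Antiparasitic potency is reported as IC50.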

[12] = test system: Schistosoma mansoni; assay: as §1; format: functional, organism-based; in short: as §2

IC50 [1] [µg/mL] | IC50 [2] [µg/mL] | IC50 [6] [µM] | IC50 [7] [µg/mL] | IC50 [9] [nM] | IC50 [12] [µM] | SMILES | % Inhibition [3] [%] | IC50 [4] [µg/mL] | % Inhibition [5] [%] | % Inhibition [8] [%] | % Inhibition [10] [%] | IC50 [11] [µg/mL]
> 11.5 | 3.74 (≈ 9.71 µM) | 1.77 | > 11.5 | 260 | – | Cc1cccc(-n2nc3c(c2NC(=O)Nc2cccc(Cl)c2)CSC3)c1 | 33.34 | > 11.5 | 25 | 100 | 100 | 9.48 (≈ 24.6 µM)
> 15 | > 15 | 5.95 | > 15 | 7070 | – | CCOC(=O)c1ccc(NC(=O)CSc2nnc(NC(=O)C34CC5CC(CC(C5)C3)C4)s2)cc1 | 40 | > 15 | 0 | 100 | 100 | > 15
> 10.5 | > 10.5 | – | > 10.5 | 853 | – | O=C(Nc1nnc(S)s1)c1cc(Br)ccc1Cl | 0 | > 10.5 | 0 | 0 | 100 | > 10.5
> 15.3 | 4.96 (≈ 10.5 µM) | – | > 15.3 | 2970 | – | COC(=O)c1c(NC(=O)c2cc3ccccc3oc2=O)sc2c1CCN(Cc1ccccc1)C2 | 0 | 8.92 (≈ 18.8 µM) | 0 | 100 | 100 | 0.637 (≈ 1.34 µM)
> 13.8 | 4.48 (≈ 9.71 µM) | – | 3.6 (≈ 7.79 µM) | 1180 | – | Cc1ccc(S(=O)(=O)Nc2ccccc2C(=O)Nc2nc3c(s2)Cc2ccccc2-3)cc1 | 0 | 2.51 (≈ 5.44 µM) | 0 | 25 | 100 | 4.98 (≈ 10.8 µM)
> 12.3 | 0.399 (≈ 0.971 µM) | – | 4.31 (≈ 10.5 µM) | – | 4.3 | COc1ccc(N2CCCS2(=O)=O)cc1NC(=O)c1cc(Cl)ccc1OC | 13.3 | > 12.3 | 100 | – | – | 5.04 (≈ 12.3 µM)
> 12.5 | > 12.5 | – | > 12.5 | – | 6.6 | O=C(NCc1nnnn1-c1ccc(Cl)cc1)C1c2ccccc2Oc2ccccc21 | 0 | > 12.5 | 100 | – | – | > 12.5
0.51 (≈ 1.1 µM) | 4.5 (≈ 9.71 µM) | – | 4.4 (≈ 9.49 µM) | – | 8.3 | CCOc1ccc(C(=O)Nc2ccc(Nc3nc(C)cc(N(CC)CC)n3)cc2)cc1OCC | 20 | 3.94 (≈ 8.5 µM) | 100 | – | – | 0.428 (≈ 0.922 µM)
0.77 (≈ 1.87 µM) | 3.9 (≈ 9.49 µM) | – | 3.63 (≈ 8.81 µM) | – | 7.4 | CCN(CC)c1cc(C)nc(Nc2ccc(NC(=O)c3c(F)cccc3F)cc2)n1 | -1 | 2.86 (≈ 6.95 µM) | 100 | – | – | 0.26 (≈ 0.632 µM)
0.378 (≈ 0.99 µM) | 3.7 (≈ 9.71 µM) | – | 0.472 (≈ 1.24 µM) | – | 4.7 | CCN(CC)c1cc(C)nc(Nc2ccc(NC(=O)c3cccs3)cc2)n1 | -1 | 2.96 (≈ 7.76 µM) | 100 | – | – | 0.295 (≈ 0.773 µM)
> 15.1 | > 15.1 | – | > 15.1 | – | 5.1 | COc1cc(C)c(Cl)cc1S(=O)(=O)Nc1ccc(Nc2nc(C)cc(N3CCOCC3)n2)cc1 | 46.7 | > 15.1 | 100 | – | – | > 15.1
0.505 | 4.58 | – | 3.73 | 2990 | – | COc1ccc(C(=O)C[n+]2cc(-c3ccc(OC)cc3)n3c2CCCCC3)cc1 | 0 | 0.572 | 50 | 50 | 99 | < 0.141
5.13 (≈ 13.6 µM) | > 11.3 | – | > 11.3 | – | 3.8 | Cn1ncc2c(N3CCOCC3)nc(NCCc3c[nH]c4ccccc34)nc21 [TDR79432] | 0 | 3.75 (≈ 9.93 µM) | 100 | – | – | 2.69 (≈ 7.11 µM)
